# ChEMBL document CHEMBL5724801, “EUbOPEN Chemogenomics Library - Multiplex” (2024)
# Values joined by “and” are separate entries in the source; they are usually repeats but may differ in a detail not shown here. Identical values can stand only once. Non-standard residues stand in square brackets, D forms with d. Residues, ends and D or L forms follow the SMILES beside them.
# Legend:
# HEK-293T = test: Multiplex assay against HEK293T; type: toxicity, cell-based; conditions: human
# Outline: (§1)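 Imaging took place on a CQ1 microscope at 37°C and 5% CO2 once compound had been added to live cells stained at seeding with Hoechst33342, BioTracker Green Microtubule Cytoskeleton Dye, MitoTracker Red and Annexin V Alexa Fluor 680. CellPathfinder machine-learning gating classed cells as Hoechst high-intensity objects or normal cells, classed normal cells as having healthy, pyknosed or fragmented nuclei, and classed pyknosed cells as mitotic or apoptotic. Tubulin, mitochondrial-mass and membrane-permeability phenotypes are per cents of the healthy-nucleus cells.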
# Fibroblast = test: Multiplex assay against human fibroblast; type: toxicity, cell-based; outline: as §1
# [1] = 12 h, 1 µM, compound concentration 1 uM
# [2] = 12 h, 10 µM, compound concentration 10 uM
# [3] = 24 h, 1 µM, compound concentration 1 uM
# [4] = 24 h, 10 µM, compound concentration 10 uM
# [5] = 48 h, 1 µM, compound concentration 1 uM
# [6] = 48 h, 10 µM, compound concentration 10 uM
structure (smiles),measurement,setting,value
CC(C)C[C@@H]1NC(=O)[C@@H](C(C)C)NC(=O)[C@@H]2CCCN2C(=O)[C@@H](CC(=O)O)NC(=O)[C@@H](Cc2c[nH]c3ccccc23)NC1=O [BQ-123] (cyclo(L[dW][dD]P[dV])),Population Apoptotic (%),HEK-293T; [1],46%
same,Population Fragmented Nuclei (%),HEK-293T; [1],7% and 5%
same,Population Healthy Nuclei (%),HEK-293T; [1],80% and 82%
same,Population Hoechst High Intensity Objects (%),HEK-293T; [1],4% and 7%
same,Population Membrane Permeable-Phenotype (%),HEK-293T; [1],0%
same,Population Mitochondria Different-Phenotype (%),HEK-293T; [1],39% and 59%
same,Population Mitotic Cells (%),HEK-293T; [1],53%
same,Population Normal (%),HEK-293T; [1],95% and 92%
same,Population Pyknosed Nuclei (%),HEK-293T; [1],11%
same,Population Tubulin-Different-Phenotype (%),HEK-293T; [1],32% and 19%
same,Total Cell Count,HEK-293T; [1],376 and 392
same,Population Apoptotic (%),HEK-293T; [2],30% and 71%
same,Population Fragmented Nuclei (%),HEK-293T; [2],7% and 5%
same,Population Healthy Nuclei (%),HEK-293T; [2],78%
same,Population Hoechst High Intensity Objects (%),HEK-293T; [2],7% and 11%
same,Population Membrane Permeable-Phenotype (%),HEK-293T; [2],0%
same,Population Mitochondria Different-Phenotype (%),HEK-293T; [2],48% and 65%
same,Population Mitotic Cells (%),HEK-293T; [2],69% and 28%
same,Population Normal (%),HEK-293T; [2],92% and 88%
same,Population Pyknosed Nuclei (%),HEK-293T; [2],14% and 16%
same,Population Tubulin-Different-Phenotype (%),HEK-293T; [2],31% and 22%
same,Total Cell Count,HEK-293T; [2],387 and 265
same,Population Apoptotic (%),HEK-293T; [3],26% and 40%
same,Population Fragmented Nuclei (%),HEK-293T; [3],10% and 7%
same,Population Healthy Nuclei (%),HEK-293T; [3],79% and 82%
same,Population Hoechst High Intensity Objects (%),HEK-293T; [3],3% and 5%
same,Population Membrane Permeable-Phenotype (%),HEK-293T; [3],0%
same,Population Mitochondria Different-Phenotype (%),HEK-293T; [3],27% and 35%
same,Population Mitotic Cells (%),HEK-293T; [3],73% and 59%
same,Population Normal (%),HEK-293T; [3],96% and 94%
same,Population Pyknosed Nuclei (%),HEK-293T; [3],9%
same,Population Tubulin-Different-Phenotype (%),HEK-293T; [3],21% and 14%
same,Total Cell Count,HEK-293T; [3],497 and 538
same,Population Apoptotic (%),HEK-293T; [4],25% and 57%
same,Population Fragmented Nuclei (%),HEK-293T; [4],11% and 8%
same,Population Healthy Nuclei (%),HEK-293T; [4],77% and 78%
same,Population Hoechst High Intensity Objects (%),HEK-293T; [4],6% and 7%
same,Population Membrane Permeable-Phenotype (%),HEK-293T; [4],0%
same,Population Mitochondria Different-Phenotype (%),HEK-293T; [4],31% and 50%
same,Population Mitotic Cells (%),HEK-293T; [4],75% and 42%
same,Population Normal (%),HEK-293T; [4],93% and 92%
same,Population Pyknosed Nuclei (%),HEK-293T; [4],11% and 12%
same,Population Tubulin-Different-Phenotype (%),HEK-293T; [4],24% and 18%
same,Total Cell Count,HEK-293T; [4],511 and 302
same,Population Apoptotic (%),HEK-293T; [5],21% and 24%
same,Population Fragmented Nuclei (%),HEK-293T; [5],11%
same,Population Healthy Nuclei (%),HEK-293T; [5],79% and 81%
same,Population Hoechst High Intensity Objects (%),HEK-293T; [5],3% and 5%
same,Population Membrane Permeable-Phenotype (%),HEK-293T; [5],0% and 1%
same,Population Mitochondria Different-Phenotype (%),HEK-293T; [5],22% and 18%
same,Population Mitotic Cells (%),HEK-293T; [5],78% and 75%
same,Population Normal (%),HEK-293T; [5],96% and 94%
same,Population Pyknosed Nuclei (%),HEK-293T; [5],9% and 7%
same,Population Tubulin-Different-Phenotype (%),HEK-293T; [5],15% and 10%
same,Total Cell Count,HEK-293T; [5],719 and 777
same,Population Apoptotic (%),HEK-293T; [6],25% and 40%
same,Population Fragmented Nuclei (%),HEK-293T; [6],16% and 11%
same,Population Healthy Nuclei (%),HEK-293T; [6],77% and 80%
same,Population Hoechst High Intensity Objects (%),HEK-293T; [6],3%
same,Population Membrane Permeable-Phenotype (%),HEK-293T; [6],1% and 0%
same,Population Mitochondria Different-Phenotype (%),HEK-293T; [6],21% and 29%
same,Population Mitotic Cells (%),HEK-293T; [6],75% and 59%
same,Population Normal (%),HEK-293T; [6],96%
same,Population Pyknosed Nuclei (%),HEK-293T; [6],6% and 8%
same,Population Tubulin-Different-Phenotype (%),HEK-293T; [6],15% and 16%
same,Total Cell Count,HEK-293T; [6],756 and 477
same,Population Apoptotic (%),Fibroblast; [1],57% and 21%
same,Population Fragmented Nuclei (%),Fibroblast; [1],18% and 22%
same,Population Healthy Nuclei (%),Fibroblast; [1],68% and 58%
same,Population Hoechst High Intensity Objects (%),Fibroblast; [1],0% and 3%
same,Population Membrane Permeable-Phenotype (%),Fibroblast; [1],1% and 5%
same,Population Mitochondria Different-Phenotype (%),Fibroblast; [1],11% and 2%
same,Population Mitotic Cells (%),Fibroblast; [1],42% and 78%
same,Population Normal (%),Fibroblast; [1],100% and 96%
same,Population Pyknosed Nuclei (%),Fibroblast; [1],13% and 18%
same,Population Tubulin-Different-Phenotype (%),Fibroblast; [1],31%
same,Total Cell Count,Fibroblast; [1],105 and 157
same,Population Apoptotic (%),Fibroblast; [2],48% and 33%
same,Population Fragmented Nuclei (%),Fibroblast; [2],15% and 30%
same,Population Healthy Nuclei (%),Fibroblast; [2],65% and 48%
same,Population Hoechst High Intensity Objects (%),Fibroblast; [2],2%
same,Population Membrane Permeable-Phenotype (%),Fibroblast; [2],0% and 4%
same,Population Mitochondria Different-Phenotype (%),Fibroblast; [2],9% and 3%
same,Population Mitotic Cells (%),Fibroblast; [2],52% and 66%
same,Population Normal (%),Fibroblast; [2],97%
same,Population Pyknosed Nuclei (%),Fibroblast; [2],18% and 20%
same,Population Tubulin-Different-Phenotype (%),Fibroblast; [2],33% and 46%
same,Total Cell Count,Fibroblast; [2],136 and 134
same,Population Apoptotic (%),Fibroblast; [3],53% and 24%
same,Population Fragmented Nuclei (%),Fibroblast; [3],19% and 23%
same,Population Healthy Nuclei (%),Fibroblast; [3],66% and 57%
same,Population Hoechst High Intensity Objects (%),Fibroblast; [3],1% and 6%
same,Population Membrane Permeable-Phenotype (%),Fibroblast; [3],0% and 3%
same,Population Mitochondria Different-Phenotype (%),Fibroblast; [3],5% and 3%
same,Population Mitotic Cells (%),Fibroblast; [3],46% and 75%
same,Population Normal (%),Fibroblast; [3],98% and 93%
same,Population Pyknosed Nuclei (%),Fibroblast; [3],14% and 18%
same,Population Tubulin-Different-Phenotype (%),Fibroblast; [3],24% and 25%
